The source made the active and inactive calls. No cut-off for these calls is given here.
How the values were obtained:
Staphylococcus aureus [1] = test: Antibacterial activity against methicillin-sensitive Staphylococcus aureus MTCC 737 assessed as growth inhibition by broth microdilution method; type: functional
Summary of the method: (§1)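 Broth microdilution per CLSI; compounds serially diluted in autoclaved water. Bacteria grown 6 h in suitable media, diluted to 10⁵ CFU/mL; compound added to bacterial suspension, incubated at 37 °C, OD600 read. Triplicate wells, experiment done at least twice; mean OD versus concentration sigmoidally fitted, MIC taken where OD equals no-bacteria control.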

Staphylococcus aureus [2] = test: Antibacterial activity against methicillin-resistant Staphylococcus aureus ATCC 33591 assessed as growth inhibition by broth microdilution method; type: functional
Summary of the method: (§2)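 Broth microdilution per CLSI; compounds serially diluted in sterile water, added to bacteria at 10^5 CFU/mL (diluted from 6 h cultures). Incubated at 37 °C, OD600 read. Triplicate wells, experiment done at least twice. Mean OD plotted against concentration and fitted sigmoidally; MIC taken where OD matches the no-bacteria control.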

Staphylococcus aureus [3] = test: Antibacterial activity against vancomycin-intermediate-resistant Staphylococcus aureus assessed as growth inhibition by broth microdilution method; type: functional; summary of the method: as §2
Enterococcus faecium [4] = test: Antibacterial activity against vancomycin-sensitive Enterococcus faecium ATCC 19634 assessed as growth inhibition by broth microdilution method; type: functional; summary of the method: as §1
Enterococcus faecium [5] = test: Antibacterial activity against vancomycin-resistant VanA phenotype of Enterococcus faecium ATCC 51559 assessed as growth inhibition by broth microdilution method; type: functional; summary of the method: as §2
Staphylococcus aureus [6] = test: Antibacterial activity against methicillin-resistant Staphylococcus aureus ATCC 33591 assessed as induction of membrane depolarization at 10 uM measured for 10 mins by DiSC3(5) dye-based spectrofluorometric analysis; type: functional, organism-based
Summary of the method: (§3)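 Membrane potential assay with DiSC3(5): dye added to cells until maximal uptake, seen as a fluorescence minimum (about 10 min). Compounds then added and depolarization followed as the fluorescence increase over a further 10 min.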

Enterococcus faecium [7] = test: Antibacterial activity against vancomycin-resistant VanA phenotype of Enterococcus faecium ATCC 51559 assessed as induction of membrane depolarization at 10 uM measured for 10 mins by DiSC3(5) dye-based spectrofluorometric analysis; type: functional, organism-based; summary of the method: as §3
Staphylococcus aureus [8] = test: Antibacterial activity against methicillin-resistant Staphylococcus aureus ATCC 33591 assessed as induction of cytoplasmic membrane permeabilization at 10 uM measured for 10 mins by propidium iodide uptake assay; type: functional, organism-based
Summary of the method: (§4)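 Mid-log (6 h) cells harvested at 4 °C, washed and resuspended in PBS pH 7.2. Compound added to cells with 10 μM propidium iodide. Fluorescence (ex 535/em 617 nm) monitored 10 min at RT; the rise in PI fluorescence taken as inner membrane permeabilization.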

Enterococcus faecium [9] = test: Antibacterial activity against vancomycin-resistant VanA phenotype of Enterococcus faecium ATCC 51559 assessed as induction of cytoplasmic membrane permeabilization at 10 uM measured for 10 mins by propidium iodide uptake assay; type: functional, organism-based; summary of the method: as §4
Enterococcus faecium [10] = test: Antibacterial activity against vancomycin-resistant VanA phenotype of Enterococcus faecium ATCC 51559 assessed as leakage of intracellular potassium ion at 10 uM measured for 10 mins by PBFI-AM dye-based spectrofluorometric analysis; type: functional, organism-based
Summary of the method: (§5)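 Mid-log (6 h) cells washed twice and resuspended in 10 mM HEPES pH 7.2 with 0.5% glucose. Signal stabilized 60 s at RT, then 1 μM PBFI-AM added and a 2 min baseline recorded before compound.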

Staphylococcus aureus [11] = test: Bacteriostatic activity against methicillin-resistant Staphylococcus aureus ATCC 33591 measured over 24 hrs; type: functional, organism-based
Summary of the method: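 MRSA in yeast-dextrose broth, starting inoculum 1.6 × 10^8 CFU/mL. […] Samples taken at 0, 1, 2, 3, 6 and 24 h, diluted 10-fold serially in saline and plated on yeast-dextrose agar. Colonies counted after 24 h at 37 °C; log10 CFU/mL reported.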

Staphylococcus aureus [12] = test: Bactericidal activity against methicillin-resistant Staphylococcus aureus ATCC 33591 infected in 90% human whole blood at 3.6 uM after 3 hrs; type: functional, organism-based
Summary of the method: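 MRSA (30 μL of 10^6 CFU/mL in 0.9% saline) mixed with compound at 3.6 μM and 270 μL fresh human whole blood. Incubated 3 h at 37 °C.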

Staphylococcus aureus [13] = test: Antibacterial activity against methicillin-resistant Staphylococcus aureus ATCC 33591 assessed as growth inhibition measured after 20 serial passages; type: functional, organism-based
Summary of the method: (§6)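 Serial passage: the MIC assay is run against MRSA, then cells from the one-half-MIC well of the previous assay are harvested and inoculated into fresh yeast-dextrose broth for the next MIC assay after 24 h incubation. Repeated for […] passages; MIC plotted against passage number and fold increase in MIC determined.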

Staphylococcus aureus [14] = test: Ratio of MIC for methicillin-resistant Staphylococcus aureus ATCC 33591 measured after 52 serial passages to MIC for methicillin-resistant Staphylococcus aureus ATCC 33591; type: functional; summary of the method: as §6
Staphylococcus aureus [15] = test: Antibacterial activity against methicillin-resistant Staphylococcus aureus ATCC 33591 assessed as leakage of intracellular potassium ion at 10 uM measured for 10 mins by PBFI-AM dye-based spectrofluorometric analysis relative to control; type: functional; summary of the method: as §5
Staphylococcus aureus [16] = test: Antibacterial activity against methicillin-resistant Staphylococcus aureus ATCC 33591 infected in CD-1 mouse neutropenic thigh infection model assessed as reduction of bacterial burden in thigh at 12 mg/kg, iv bid administered as 12 hrs interval measured after 24 hrs; type: functional, organism-based; set-up: dose 12 mg/kg
Summary of the method: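 Neutropenic mouse thigh model: about 50 μL MRSA inoculum injected into the thigh. About 1 h later, iv treatment twice at 12 h intervals with saline, vancomycin or compound at 12 mg/kg. At 24 h, thigh homogenate dilutions plated and incubated overnight at 37 °C; titer expressed as log10 CFU/g thigh.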

SMILES	MIC (Staphylococcus aureus [1]) [µM]	MIC (Staphylococcus aureus [2]) [µM]	MIC (Staphylococcus aureus [3]) [µM]	MIC (Enterococcus faecium [4]) [µM]	MIC (Enterococcus faecium [5]) [µM]	Activity (Staphylococcus aureus [6])	Activity (Enterococcus faecium [7])	Activity (Staphylococcus aureus [8])	Activity (Enterococcus faecium [9])	Activity (Enterococcus faecium [10])	Activity (Staphylococcus aureus [11])	Activity (Staphylococcus aureus [12])	Activity (Staphylococcus aureus [13])	Ratio (Staphylococcus aureus [14])	Activity (Staphylococcus aureus [15]) [%]	Activity (Staphylococcus aureus [16])
CC[N+](C)(C)CCCNC(=O)[C@H]1NC(=O)[C@H]2NC(=O)[C@H](NC(=O)[C@@H]3NC(=O)[C@H](CC(N)=O)NC(=O)[C@H](NC(=O)[C@@H](CC(C)C)NC)[C@H](O)c4ccc(c(Cl)c4)Oc4cc3cc(c4O[C@@H]3O[C@H](CO)[C@@H](O)[C@H](O)[C@H]3O[C@H]3C[C@](C)(N)[C@H](O)[C@H](C)O3)Oc3ccc(cc3Cl)[C@H]2O)c2ccc(O)c(c2)-c2c(O)cc(O)cc21	0.39	2.42	1.3	0.45	> 100	inactive	inactive	inactive	inactive	inactive						
CCCC[N+](C)(C)CCCNC(=O)[C@H]1NC(=O)[C@H]2NC(=O)[C@H](NC(=O)[C@@H]3NC(=O)[C@H](CC(N)=O)NC(=O)[C@H](NC(=O)[C@@H](CC(C)C)NC)[C@H](O)c4ccc(c(Cl)c4)Oc4cc3cc(c4O[C@@H]3O[C@H](CO)[C@@H](O)[C@H](O)[C@H]3O[C@H]3C[C@](C)(N)[C@H](O)[C@H](C)O3)Oc3ccc(cc3Cl)[C@H]2O)c2ccc(O)c(c2)-c2c(O)cc(O)cc21	0.37	0.6	1.14	0.31	> 100	inactive	inactive	inactive	inactive	inactive						
CN[C@H](CC(C)C)C(=O)N[C@H]1C(=O)N[C@@H](CC(N)=O)C(=O)N[C@H]2C(=O)N[C@H]3C(=O)N[C@H](C(=O)N[C@H](C(=O)O)c4cc(O)cc(O)c4-c4cc3ccc4O)[C@H](O)c3ccc(c(Cl)c3)Oc3cc2cc(c3O[C@@H]2O[C@H](CO)[C@@H](O)[C@H](O)[C@H]2O[C@H]2C[C@](C)(N)[C@H](O)[C@H](C)O2)Oc2ccc(cc2Cl)[C@H]1O [VANCOMYCIN]	0.63	0.63	13	0.6	750	inactive	inactive	inactive	inactive		Dose-dependent effect	Active	Active	>20	100	Active
CN[C@H](CC(C)C)C(=O)N[C@H]1C(=O)N[C@@H](CC(N)=O)C(=O)N[C@H]2C(=O)N[C@H]3C(=O)N[C@H](C(=O)N[C@H](C(=O)NCCCN(C)C)c4cc(O)cc(O)c4-c4cc3ccc4O)[C@H](O)c3ccc(c(Cl)c3)Oc3cc2cc(c3O[C@@H]2O[C@H](CO)[C@@H](O)[C@H](O)[C@H]2O[C@H]2C[C@](C)(N)[C@H](O)[C@H](C)O2)Oc2ccc(cc2Cl)[C@H]1O	0.62	0.61	1.47	0.63	> 100	inactive	inactive	inactive	inactive	inactive						
CCCCCCCCCCCCCC[N+](C)(C)CCCNC(C)=O							inactive		inactive	inactive						
